Results on 1 compound are retold here after ChEMBL document CHEMBL3102735, “Enhancing the pharmacodynamic profile of a class of selective COX-2 inhibiting nitric oxide donors” (Bioorg Med Chem, 2014).

Data set [1] can be described thus: Metabolic stability in Sprague-Dawley rat plasma assessed as compound remaining after 30 mins by LC-MS/MS analysis. The format is ADME, cell-free. The conditions noted are these: read-out: Stability. The essentials: (§1)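 Compound (12 µL of 1 mM DMSO solution into 588 µL medium) incubated in PBS pH 7.4, pepsin-free SGF pH 1.5, or EDTA rat plasma. Aliquots taken at 0, 30, 60, 120 min and quenched with ice-cold acetonitrile containing internal standard; parent remaining as percent.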

Data set [2] has as its system Liver. Kind of data set: Induction of nitric oxide production in Wistar rat liver homogenate assessed as NOx level at 1 mM. The note with it: TDE = time-dependent effect. It counts as functional, tissue-based.
Data set [3] has as its system Mus musculus. Description: Antihyperalgesic activity in Swiss albino mouse assessed as reduction in carrageenan-induced inflammation at 20 mg/kg, po after 60 mins relative to control. The format is functional. Also on record: scale not given: the % may be the effect or the level left.
The test system of data set [4] is Mus musculus. Description: Analgesic activity in Swiss albino mouse assessed as reduction of acetic acid-induced writhing at 10 mg/kg, po measured every 10 mins after 5 mins of administration relative to control. It counts as functional. Further details: scale not given: the % may be the effect or the level left; call rule not given here. The method, boiled down:
(§2)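 Male Swiss albino mice (23–25 g), compound given orally in CMC vehicle; writhing induced by 0.6% acetic acid (10 mL/kg) ip. Stretching movements counted for 10 min, starting 5 min after administration; percent reduction versus CMC-treated animals.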
(An intraperitoneal irritant provokes the stretching counted in writhing tests.)

Data set [5] concerns the target T1, Prostaglandin G/H synthase 1 (Mus musculus, UniProt P22437).
T1 sequence (P22437 whole entry): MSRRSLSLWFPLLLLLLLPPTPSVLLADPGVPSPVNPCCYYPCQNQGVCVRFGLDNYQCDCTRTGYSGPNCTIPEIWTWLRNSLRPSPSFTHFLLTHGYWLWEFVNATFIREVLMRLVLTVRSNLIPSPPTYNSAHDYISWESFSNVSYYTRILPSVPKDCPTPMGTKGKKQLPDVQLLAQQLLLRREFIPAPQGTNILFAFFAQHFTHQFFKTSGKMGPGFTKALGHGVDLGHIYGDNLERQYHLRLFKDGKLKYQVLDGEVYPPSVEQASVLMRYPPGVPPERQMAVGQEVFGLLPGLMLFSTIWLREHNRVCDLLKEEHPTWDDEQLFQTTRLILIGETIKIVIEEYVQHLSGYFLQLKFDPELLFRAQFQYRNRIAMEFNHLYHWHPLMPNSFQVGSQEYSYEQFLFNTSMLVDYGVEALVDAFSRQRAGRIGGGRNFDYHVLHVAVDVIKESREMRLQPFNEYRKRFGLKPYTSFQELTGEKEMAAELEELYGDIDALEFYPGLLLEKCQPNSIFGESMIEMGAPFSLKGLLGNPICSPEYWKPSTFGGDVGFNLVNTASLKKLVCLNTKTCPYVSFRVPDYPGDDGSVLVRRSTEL
Description: Inhibition of COX-1 in mouse J774 cells using arachidonic acid as substrate assessed as inhibition of prostaglandin E2 production preincubated for 15 mins followed by substrate addition measured after 30 mins by RIA. It counts as cell-based. The essentials:
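J774 murine macrophages pretreated 15 min with compound (10 µM; lower concentrations 0.01–1 µM where needed), then incubated 30 min at 37 °C with 15 µM arachidonic acid; supernatant PGE2 measured by RIA. Triplicate wells, mean of three experiments of percent inhibition versus control; IC50 by sigmoidal fit.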

Data set [6] relates to Rattus norvegicus. Kind of data set: Drug metabolism in Wistar rat plasma assessed as 2-(1-(4-fluorophenyl)-2-methyl-5-(4-(methylsulfonyl)phenyl)-1H-pyrrol-3-yl)-N-(2-hydroxyethyl)acetamide metabolite at 10 mg/kg, iv up to 6 hrs by LC-MS/MS analysis. The format is ADME, organism-based. Further details: dose 10 mg/kg, route intravenous. The note with it: in vivo. The method, boiled down:
(§3)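 Male Han Wistar rats, three per route, single 10 mg/kg/5 mL dose iv or po in 5% DMSO, 5% Cremophor EL, 0.1% Tween 80 in 150 mM phosphate buffer pH 7. Jugular-vein blood sampled, plasma methanol-precipitated, parent and hydroxy metabolite quantified by LC–MS/MS in positive ESI MRM mode (LLOQ 1–15 ng/mL).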

For data set [7], the system named is J774. Description: Selectivity index, ratio of IC50 for COX-1 to IC50 for COX-2 in mouse J774 cells. It counts as cell-based. The essentials: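 J774 macrophages stimulated 24 h with E. coli LPS (10 µg/mL) to induce COX-2, with or without compound (0.01–10 µM); supernatant PGE2 by RIA. Triplicate wells, three experiments, percent inhibition versus control, IC50 by sigmoidal fit; selectivity as COX-1/COX-2 IC50 ratio.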

The test system of data set [8] is Mus musculus. Description: Antiinflammatory activity in Swiss albino mouse assessed as reduction in carrageenan-induced paw edema at 40 mg/kg, po relative to control. The format is functional. Further details: scale not given: the % may be the effect or the level left. The method, boiled down:
(§4)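 Intraplantar carrageenan, compound po in CMC; volume of right hind paw measured 4 h after carrageenan injection and compared with saline/carrageenan-treated controls; percent oedema reduction.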
A general note: Carrageenan injected into the paw causes an acute inflammation.

A short description of data set [9]: Stability of the compound in simulated gastric fluid assessed as compound remaining at pH 1.5 after 60 mins by LC-MS/MS analysis. It counts as physicochemical. The conditions noted are these: read-out: Stability. The essentials: (§5)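 1 mM DMSO stock added to 0.01 M PBS (pH 7.4) or 0.05 M simulated gastric fluid without pepsin (pH 1.5 with HCl); incubated in hybridisation oven; aliquots at 0, 30, 60, 120 min quenched with ice-cold acetonitrile containing internal standard; parent remaining (%) measured.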

The nature of data set [10]: Stability of the compound in simulated gastric fluid assessed as compound remaining at pH 1.5 after 120 mins by LC-MS/MS analysis. It counts as physicochemical. The note with it: read-out: Stability. The method, boiled down: as §5
A short description of data set [11]: Stability of the compound in phosphate buffer saline assessed as compound remaining at pH 7.4 after 30 mins by LC-MS/MS analysis. The format is physicochemical. The conditions noted are these: read-out: Stability. The essentials:
as §5

The subject of data set [12] is Rattus norvegicus. Description: Volume of distribution at steady state in Wistar rat at 10 mg/kg, iv by LC-MS/MS analysis. The format is ADME, organism-based. Further details: dose 10 mg/kg, route intravenous. The note with it: in vivo.
For data set [13], the system named is Mus musculus. Kind of data set: Antihyperalgesic activity in Swiss albino mouse assessed as reduction in carrageenan-induced inflammation at 20 mg/kg, po after 120 mins relative to control. The format is functional. Further details: scale not given: the % may be the effect or the level left.
The target in data set [14] is Prostaglandin G/H synthase 1 (Homo sapiens, UniProt P23219). Kind of data set: Inhibition of COX-1 in human whole blood assessed as thromboxane B2 production by RIA.
Data set [15] has as its system Mus musculus. Kind of data set: Antihyperalgesic activity in Swiss albino mouse assessed as reduction in carrageenan-induced inflammation at 20 mg/kg, po after 30 mins relative to control. It counts as functional. Also on record: scale not given: the % may be the effect or the level left.
Data set [16] in a line: Metabolic stability in Sprague-Dawley rat plasma assessed as compound remaining after 120 mins by LC-MS/MS analysis. The note with it: read-out: Stability. It counts as ADME, cell-free. The method, boiled down:
as §1

The subject of data set [17] is Mus musculus. Kind of data set: Antiinflammatory activity in Swiss albino mouse assessed as reduction in carrageenan-induced paw edema at 20 mg/kg, po relative to control. It counts as functional. Also on record: scale not given: the % may be the effect or the level left. The essentials: as §4
For data set [18], the system named is Plasma. Description: Metabolic stability in Wistar rat plasma at 10 mg/kg, iv up to 6 hrs by LC-MS/MS analysis. Also on record: dose 10 mg/kg, route intravenous. The conditions noted are these: in vivo. The format is ADME, organism-based.
Data set [19] is described as follows: Oral bioavailability in Wistar rat at 10 mg/kg by LC-MS/MS analysis. The format is ADME, organism-based. The note with it: in vivo. The method, boiled down: as §3
In data set [20] the test system is Liver. Kind of data set: Induction of nitric oxide production in Wistar rat liver homogenate assessed as nitrite level at 1 mM. The note with it: TDE = time-dependent effect. It counts as functional, tissue-based.
The test system of data set [21] is Mus musculus. Description: Analgesic activity in po dosed Swiss albino mouse assessed as reduction of acetic acid-induced writhing measured every 10 mins after 5 mins of administration. It counts as functional, organism-based. The method, boiled down: as §2
Data set [22] relates to Mus musculus. Kind of data set: Antihyperalgesic activity in Swiss albino mouse assessed as reduction in carrageenan-induced inflammation at 40 mg/kg, po after 120 mins relative to control. It counts as functional. Further details: scale not given: the % may be the effect or the level left.
The nature of data set [23]: Stability of the compound in simulated gastric fluid assessed as compound remaining at pH 1.5 after 30 mins by LC-MS/MS analysis. The format is physicochemical. The note with it: read-out: Stability. The essentials:
as §5

Molecules are shown by their SMILES.

Chain of Prostaglandin G/H synthase 1 (Homo sapiens, UniProt P23219) (P23219 whole entry): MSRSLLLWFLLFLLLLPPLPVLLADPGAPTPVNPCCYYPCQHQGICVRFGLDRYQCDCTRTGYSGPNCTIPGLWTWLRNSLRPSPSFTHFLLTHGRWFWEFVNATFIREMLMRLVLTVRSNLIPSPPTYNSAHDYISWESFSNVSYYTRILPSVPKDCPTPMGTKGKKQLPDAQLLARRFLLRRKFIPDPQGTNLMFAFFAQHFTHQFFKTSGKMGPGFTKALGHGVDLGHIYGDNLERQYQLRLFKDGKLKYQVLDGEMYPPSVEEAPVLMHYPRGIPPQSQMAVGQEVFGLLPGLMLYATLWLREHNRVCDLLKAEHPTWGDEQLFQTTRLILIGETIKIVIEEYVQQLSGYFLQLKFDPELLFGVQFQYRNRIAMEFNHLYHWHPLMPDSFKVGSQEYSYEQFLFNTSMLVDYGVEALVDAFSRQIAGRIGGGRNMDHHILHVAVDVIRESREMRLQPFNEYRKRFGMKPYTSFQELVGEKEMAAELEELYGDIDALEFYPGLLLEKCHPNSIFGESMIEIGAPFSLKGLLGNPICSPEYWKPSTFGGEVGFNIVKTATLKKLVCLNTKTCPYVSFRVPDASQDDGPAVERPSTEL

For `Cc1c(CC(=O)NCCO[N+](=O)[O-])cc(-c2ccc(S(C)(=O)=O)cc2)n1-c1ccc(F)cc1`, the remaining at 0.5 h in data set [1], in [11] and in data set [23] was 100% each time. Besides, the Activity result in [2] is “tde”; in data set [3], 30%; in data set [4], 63%; in data set [8] it was 10%; in data set [13], 0%; in [15], 28%. Also, the Activity in data set [17] was 4%; in data set [20], “tde”; in [21], “Dose-dependent effect”; in data set [22], 0%. The results for the IC50 in data set [5] and in [14] were over 10000 nM and 600 nM, respectively. Moreover, the Drug metabolism entry in data set [6] was “Active”. In addition, the Ratio IC50 in data set [7] was over 42. Further, in data set [9], the remaining at 1 h was 100%. The remaining at 2 h in [10] and in data set [16] was 100% each time. The Vdss in data set [12] was found to be 367 mL. Also, in [18], the Stability entry is on record as “Stable”. Also, the bioavailability in [19] was 24%.

What is called IC50 is the concentration at which inhibition is half-maximal. As a reminder, the Vdss is a proportionality between amount in the body and measured concentration, not a real space. The bioavailability is the share of a dose that reaches the circulation, judged against a reference dose that is usually intravenous.
